Laboratory results published in the EternaBench riboswitch data.

System: MS2 coat protein
Test: apparent Kd, MS2 coat protein; higher = weaker binding; RNA-MaP array; FMN 200 µM where present
How it was run: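 Green signal from SNAP-549-labelled MS2 coat protein was normalised to red-channel RNA signal and to the median Fmax of control clusters. The protein was titrated from 0.7 or 1.5 nM, doubling to 3 µM, without and then with constant ligand, over designs transcribed by stalled E. coli RNA polymerase on Illumina sequencing-chip clusters, in 100 mM Tris-HCl pH 7.5, 80 mM KCl, 4 mM MgCl2, BSA, DTT, yeast tRNA and Tween-20. The apparent Kd is the median of filtered per-cluster binding-curve fits.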

[1] = designed as: OFF switch for flavin mononucleotide, no ligand
[2] = ligand present: flavin mononucleotide, designed as: OFF switch for flavin mononucleotide
[3] = designed as: ON switch for flavin mononucleotide, no ligand
[4] = ligand present: flavin mononucleotide, designed as: ON switch for flavin mononucleotide

Sequence	apparent Kd [1]	apparent Kd [2]	apparent Kd [3]	apparent Kd [4]
AGUACUACAGGAUAUACGAGGGAGGUCCACGUGACCCUUCUACAUGAGGAUCACCCAUGUAGAAGGGUAGUACA	13.9 nM	13.9 nM	–	–
GGUACUCAAAGAGUACCAAUACGAACAUGAGGAUCACCCAUGUAGGAUAUGCUACUCAAAGAGUAGCAGAAGGAUAUGUGCCUA	14.7 nM	15.3 nM	–	–
UAUUCACAUGAGGAUCACCCAUGUAGAAGGCCGAGCCUGGCCACGGUUACACGCCGUGGAGAGCCGGAGGAUAUACAGCUGGUG	111 nM	30.9 nM	–	–
CGCUACUACCAGAAGGACAUGAGGAUCACCCAUGUAGGAUAUGGGUUACACGUUCCUGUGAAUUGUAACGACGCUACGUAUGCG	–	–	203 nM	13.4 nM
UUUUUACAUGAGGAUCACCCAUGUCAGGAUAUCCUUAUAUUUUAUUAUUUUAUUUUUUGGAGAAGGGACUAUUA	367 nM	225 nM	–	–
ACCGUUGAAGCAGGAUAUUACAGCGCCAGCGUGUAAGAAGGGCUUCAACAUGAGGAUCACCCAUGUUGGAGUACCUCAAAAGUG	5.14 nM	31.4 nM	–	–
GCAGGAUAAGUGAGGAUAUACCUAUGGAUACAUAGGUAGAAGGUACAUGAGGAUCACCCAUGUUCCUCACCUGC	9.54 nM	10.1 nM	–	–
AGAAACUACGAGAAGGACAUGUAAAAUGCCGCAAACAUGAGGAUCACCCAUGUAGGAUAUCGUAGUUUCAGGAUCGUGAGAUCA	6.59 nM	18.1 nM	–	–
UUAAAUCAUGUAGGAUAUGCAUGGCGAAGCUACGCAGAAGGACAUGAGGAUCACCCAUGUGCUAGCGACUGAGUACAGUUGCAA	56.4 nM	325 nM	–	–
GUAGCAUGCCAAGGAUAUUCAUAUAGUAGGCAAACAUGAGGAUCACCCAUGUAAUGAGAGCAGUGGGAGAAGGUGGGAUGCUAC	–	–	51.5 nM	31.9 nM
UCGCUGCGAGGAUAUACGUUUGCGCGUUUUCGUUUGCGCGUACAUGAGGAUCACCCAUGUAGAAGGCGCGCUGC	15.4 nM	15.5 nM	–	–
UGUCGGAGCAGAGGAUAUUACAUGAGGAUCACCCAUGUAUGAACCAAGAGCUGGAAACAGCAAUGUAAGAAGGCUGCUCCGACA	10.9 nM	121 nM	–	–
AAGAAGUUAGGAUAUGCAUGGCGGGACUUGCGUCGUGGCGUGCAGAAGGAACAUGAGGAUCACCCAUGUAAAGA	29.1 nM	18.3 nM	–	–
AAAGCAACAUGAGGAUCACCCAUGUAGGAUAUCGCUAUUGUAAUCAUGAAACAUGAUUACAAUAGCGAGAAGGACAUAUGCUCC	6.61 nM	11.2 nM	–	–
GUACCUUAUGAGAAGGCGAUCAUGAAACAUGAUCGAGGAUAUCAUGAAAACAUGAGGAUCACCCAUGUAUGGGUAUUAUGGUAC	–	–	49.6 nM	17.7 nM
ACUUUACGAGGAUAUACUGUCGGGCCUCGGGCGUCCAUGCGACAUGAGGAUCACCCAUGUAGAAGGCGUUUACU	25.1 nM	51.5 nM	–	–
UUGUUCUGAGGAUAUACAUGAGGAUCACCCAUGUGUUUCAGCUAGGAGACUAGCGAAAGUAGAAGGCUGUUCUC	16.7 nM	17.9 nM	–	–
AGCUACGUUUCGUAGCAGCUAGGUGAGGAUAUUAAAAUUUUCACAUGAGGAUCACCCAUGUAUGUGAAGAAGGCGCCUAGAAAG	–	–	53.7 nM	7.76 nM
UAAUAAAACGAUCGGCGGUCCAUACAUGAGGAUCACCCAUGUAGAAGGCACUCUACAAAGUAGAGUGAGGAUAUACAAGAUCGA	15 nM	258 nM	–	–
GUCAGCUCGUGAGGAUAUACAACACUGCUUCGGCAGUGCAUUAAGAUCACAUGAGGAUCACCCAUGUAGAAGGCACGAGCUGAU	15 nM	313 nM	–	–
AGUUUGCGGCAGGAUAUCCAUCCGCGGUGUGGUGGAGAAGGGCUGACAUGAGGAUCACCCAUGUGCGUCCUGUA	23.2 nM	32.5 nM	–	–
AUUAAUCAGCAGGAUAUAAGUAUCUGAAGGUGGUUAGAAGGGCUGACAUGAGGAUCACCCAUGUGCUCUUCGUG	11.7 nM	18.8 nM	–	–
GAACGGUGAGCAGGAUAUCCACAUUGUCUCCUACAUGAGGAUCACCCAUGUGGAGAAGGGUUUAUAAGUUCGUGUAUACUCAAC	6.35 nM	6.9 nM	–	–
GUAUCUUACCAAGGAUAUUUACGAUUAGUGUAGACAUGAGGAUCACCCAUGUGGCCUUAGUCACGGGAGAAGGUGGUUUGAUAC	–	–	317 nM	73.7 nM
UACGACUUCGUAGGAUAUGUAUUUCAUUUCUACAUGAGGAUCACCCAUGUUUGCAUUUUUUUUUGACAGAAGGACGUAAUCGUA	–	–	15.4 nM	10.5 nM
ACAUGAGGAUCACCCAUGUGAGGAUCACCCAUGUUAUAUUUCAGAAGGCUCGUGUGUUUGAUGAGAGAGGAUAUGGAAUAUAGG	101 nM	71.1 nM	–	–
ACAGUUCUGCAAGGAUAUCGUCCUAGUUUGUUUCGAGAAGGUGCUUUAGUUUAUUCCUUUUGUUUACAUGAGGAUCACCCAUGU	23.6 nM	16.9 nM	–	–
GGAUAGGACAGAGGAUAUACGGAUAGGAUCUACUAUCCUCCUUAAAUAACAUGAGGAUCACCCAUGUAGAAGGCUGUCCUAUCG	16.9 nM	40.5 nM	–	–

Sequence	apparent Kd [1]	apparent Kd [2]	apparent Kd [3]	apparent Kd [4]
GGUGCCAUGUAGAAGGCAGAUCUGAUUCAGAUCUGAGGAUAUACAUGAGGAUCACCCAUGUAAAGGCACCGCCCGAGAGUGCAA	7.46 nM	17.6 nM	–	–
GGUACUCAAAGAGUACCAAUACGAACAUGAGGAUCACCCAUGUAGGAUAUGCUACUCAAAGAGUAGCAGAAGGACAUGUGCAUA	22.1 nM	135 nM	–	–
GUUUACGCAUGAGGAUAUGCUCGCAUUUCAAGAGCAGAAGGUAUGUCUUUAGACAUGAGGAUCACCCAUGUAUUUAUCAUUGAA	–	–	166 nM	28.4 nM
AAAAAGGCAGGAUAUACGAGUCAAAGAAAAGACAAAAAGGGACAUGAGGAUCACCCAUGUAGAAGGGCCAAAAA	36.9 nM	227 nM	–	–
UUAUAAAGUGUGAGGAUAUGCUGGUCCUUAGAUCAGCAGAAGGCACAUGAGGAUCACCCAUGUAAUAUAUUUUU	38.4 nM	185 nM	–	–
GCCUAACAUGAGGAUCACCCAUGUCGUGGGUUGUUAGGAUAUGGACCGCAAAACGCGGUACCAGAAGGAAUAGAAA	–	–	555 nM	297 nM
GCUGCAUAGGCAGGAUAUGCAAUAAUUCGAAUAGAAUAUAACGAAUUAACAUGAGGAUCACCCAUGUAGAAGGGCCUGUGCAGU	5.76 nM	5.58 nM	–	–
ACAUGAUCAGGAUAUACAUGAGGAUCACCCAUGUAAAUCAAAAAAAAACUUUCUUUAUGUAGAAGGGAUCUUGU	14.4 nM	15.5 nM	–	–
GGUGGCGCCUAGAAGGCCGGCCAAGAAGGAGCCGGAGGAUAUAGGCCUACAUGAGGAUCACCCAUGUGGCUUAGUCAUAUGGUU	22.4 nM	120 nM	–	–
CAAAAGCUAGGAUAUGCCAAUUGUUCCUUAAGUCAAAAUAAACAUGAGGAUCACCCAUGUAGAAGGAGCCCAAC	35.9 nM	19.8 nM	–	–
GUCGGAAACGACAAGUAGCAAUCGGAGGAUAUUCAUGGAAACAUGAGGAUCACCCAUGUAAAUUGGGAGAAGGCCGAUUGCUAC	–	–	1220 nM	93.6 nM
CACCAGCGAGGAUAUACACGUGGUCUCCACUCCCGGUGGUAACAUGAGGAUCACCCAUGUAGAAGGCGCAACAU	42 nM	220 nM	–	–
UAAAAGACUAGCAACUAACUCCACAUGAGGAUCACCCAUGUCUAGGAUAUGAGCAGCAAAGCUGCUUAGAAGGAGACGCUAGUC	6.48 nM	6.1 nM	–	–
CGCUCAAUUCUUUAGGUUAGAAUCAGAAGGCGUAACAUGAGGAUCACCCAUGUAUAGACGUGUAACGAGGAUAUGAAUUGAGCG	5.64 nM	5.46 nM	–	–
UUUGCAUUCCGAGGAUAUUCAUAUAAUAAAUAAACAUGAGGAUCACCCAUGUGGCGAAAGCCUAGGGAGAAGGCGGAAUGCUUU	–	–	184 nM	22 nM
GGAGCACACAUUAACAUGAGGAUCACCCAUGUCAAAAGACAUGAGGAUAUGGUUCCGAAAAGGAUCCAGAAGGCAUGGUGCUCC	–	–	356 nM	15.5 nM
CGGUGACGUGUAGGAUAUGGCGAUGGGUUUUGGCCAGAAGGACAUGAGGAUCACCCAUGUGGUAGAGGGUUGGCGGCUGCCCGU	47.4 nM	181 nM	–	–
CCUAAGGACACAGGAUAUAGCGUGGUGGCUAGACUCCAACGGCGAGCGGCGCUAGAAGGGUGACCACAUGAGGAUCACCCAUGU	–	–	553 nM	193 nM
GCUGUCGCAUGAGGAUAUGGUCAGCUUUGCUGACCAGAAGGCAUGUCAAUAGACAUGAGGAUCACCCAUGUAGUAAAGACGGCU	–	–	313 nM	32.4 nM
AUAAUUUUAUAUAUCAUAUAAAUCAGAAGGCAUAACAUGAGGAUCACCCAUGUAUAUUAUUGUUAUGAGGAUAUGAUUUCGUUA	9.12 nM	42.5 nM	–	–
GCUCGAUGUGCUGAAAACAUGAGGAUCACCCAUGUAAAUGAUCAGGAUAUUUACGUGCUUUAUGUAGAGAAGGGAUCAUCGAGC	–	–	260 nM	78.3 nM
GCCCGCCUAGCAGGAUAUACAGGUUGGCGGACAUGAGGAUCACCCAUGUAAGGCUACAUACACUUGUAGAAGGGUUGGGUGUCC	–	–	93.4 nM	33.7 nM
CCUUGGAUUGAGGAUAUAUGAACCUUUACGGUUGUAGAAGGCAGGACAUGAGGAUCACCCAUGUGGUGGCGCUC	1280 nM	1010 nM	–	–
UAGGAUCAACGAGGAUAUAAUAGGUUCAAUUUUUUAUAUUGUUUACAUGAGGAUCACCCAUGUUAUUAGAAGGCGUAUGGGAUU	–	–	53.5 nM	36.9 nM
UAAAUUAACAAGAAGGCUAACAUGAGGAUCACCCAUGUUGUACAUGGAUAUAGAGGAUAUUGCUAAUAUUUAUUUAUCAUAAUU	21.8 nM	17.3 nM	–	–
ACGAAACAUGAGGAUCACCCAUGUGAGGAUAUGUAAAUACUAGACAAAUAACAGAAAAACAGAAGGCACUCAGA	24.3 nM	22 nM	–	–
AAAUCAGUAGGAUAUACGAUUUUGUACUAGACAGAGGAACCACAUGAGGAUCACCCAUGUAGAAGGACUAGAUA	16.4 nM	13.9 nM	–	–
